Measured values taken from ChEMBL document CHEMBL1926515, “Synthesis and QSAR study of novel cytotoxic spiro[3H-indole-3,2'(1'H)-pyrrolo[3,4-c]pyrrole]-2,3',5'(1H,2'aH,4'H)-triones” (Eur J Med Chem, 2012).

Tests used:
Format in all cases: functional, cell-based
HCT-116 = assay: Cytotoxicity against human HCT116 cells after 48 hrs by sulforhodamine B assay; settings: HCT-116, 48 h
Outline: (§1)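 Cells were seeded at 5×10^4–10^5 per well and allowed to attach for 24 h. Cells were then fixed and SRB-stained, washed with acetic acid, and the dye was recovered in Tris-EDTA for A564. Surviving fraction = OD treated/OD control. IC50 was taken as 50% growth inhibition relative to control, from mean values. Doxorubicin served as reference.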

HepG2 = assay: Cytotoxicity against human HepG2 cells after 48 hrs by sulforhodamine B assay; settings: HepG2, 48 h; outline: as §1
MCF7 = assay: Cytotoxicity against human MCF7 cells after 48 hrs by sulforhodamine B assay; settings: MCF7, 48 h; outline: as §1

SMILES	IC50 (HCT-116)	IC50 (HepG2)	IC50 (MCF7)
COc1ccc2c(c1)C1(C(=O)N2)C2C(=O)N(c3ccc(Cl)cc3)C(=O)C2CN1C (configuration not stated)	47.4 µM	43.4 µM	38.7 µM
CN1CC2C(=O)N(c3ccccc3)C(=O)C2C12C(=O)Nc1ccccc12 (configuration not stated)	63.7 µM	32.9 µM	35.6 µM
CN1CC2C(=O)N(c3ccccc3)C(=O)C2C12C(=O)Nc1ccc(Cl)cc12 (configuration not stated)	33 µM	33 µM	38.7 µM
COc1ccc2c(c1)C1(C(=O)N2)C2C(=O)N(c3ccccc3)C(=O)C2CN1C (configuration not stated)	34.1 µM	44.2 µM	44.8 µM
CN1CC2C(=O)N(c3ccc(Cl)cc3)C(=O)C2C12C(=O)Nc1ccccc12 (configuration not stated)	36.8 µM	32.4 µM	43 µM
CN1CC2C(=O)N(c3ccc(Cl)cc3)C(=O)C2C12C(=O)Nc1ccc(Cl)cc12 (configuration not stated)	35.5 µM	29.2 µM	40.6 µM
CN1CC2C(=O)N(c3ccc(F)cc3)C(=O)C2C12C(=O)Nc1ccccc12 (configuration not stated)	42.4 µM	87.3 µM	33.9 µM
CN1CC2C(=O)N(c3ccc(F)cc3)C(=O)C2C12C(=O)Nc1ccc(Cl)cc12 (configuration not stated)	73.3 µM	41.1 µM	89.9 µM
COc1ccc2c(c1)C1(C(=O)N2)C2C(=O)N(c3ccc(F)cc3)C(=O)C2CN1C (configuration not stated)	31.3 µM	27.7 µM	44 µM
Cc1ccc(N2C(=O)C3CN(C)C4(C(=O)Nc5ccccc54)C3C2=O)cc1 (configuration not stated)	46.1 µM	77.1 µM	37.6 µM
Cc1ccc(N2C(=O)C3CN(C)C4(C(=O)Nc5ccc(Cl)cc54)C3C2=O)cc1 (configuration not stated)	> 126 µM	63.2 µM	49.9 µM
COc1ccc2c(c1)C1(C(=O)N2)C2C(=O)N(c3ccc(C)cc3)C(=O)C2CN1C (configuration not stated)	46.2 µM	12.2 µM	46.8 µM
COc1ccc(N2C(=O)C3CN(C)C4(C(=O)Nc5ccccc54)C3C2=O)cc1 (configuration not stated)	53.6 µM	72.5 µM	48 µM
COc1ccc(N2C(=O)C3CN(C)C4(C(=O)Nc5ccc(Cl)cc54)C3C2=O)cc1 (configuration not stated)	41 µM	28.9 µM	38.1 µM
COc1ccc(N2C(=O)C3CN(C)C4(C(=O)Nc5ccc(OC)cc54)C3C2=O)cc1 (configuration not stated)	40.9 µM	49.7 µM	42.7 µM
COc1cccc2c1C(=O)c1c(O)c3c(c(O)c1C2=O)C[C@@](O)(C(=O)CO)C[C@@H]3O[C@H]1C[C@H](N)[C@H](O)[C@H](C)O1 [DOXORUBICIN]	6.86 µM	7.36 µM	–
